# Measurements reported in ChEMBL document CHEMBL1811814, “Synthesis and evaluation of indole, pyrazole, chromone and pyrimidine based conjugates for tumor growth inhibitory activities--development of highly efficacious cytotoxic agents” (Eur J Med Chem, 2010).
# What was measured:
# Type in all cases: functional
# [1] = system: BT-549; test: Growth inhibition of human BT549 cells
# [2] = system: SF-268; test: Growth inhibition of human SF268 cells
# [3] = system: SK-MEL-2; test: Growth inhibition of human SK-MEL-2 cells assessed tumor cell growth at 10^-5 M; design: scale not given: the % may be the effect or the level left
# How it was run: (§1)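 NCI 60-human-tumor-cell-line panel screen. Each compound was tested at a single concentration of 10^-5 M, and percent growth of tumor cells was recorded for each cell line. Growth inhibition was expressed from these percent-growth values.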
# [4] = system: NCI-H226; test: Growth inhibition of human NCI-H226 cells
# [5] = system: UO-31; test: Growth inhibition of human UO31 cells assessed tumor cell growth at 10^-5 M; design: scale not given: the % may be the effect or the level left
# How it was run: (§2)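 Single-dose screen at 10^-5 M across the 60 human tumor cell line panel, run to NCI standards. The value is the percent growth of each cell line in the presence of compound. Compounds active at this dose moved on to five-concentration testing (10^-4 to 10^-8 M).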
# [6] = system: COLO 205; test: Growth inhibition of human COLO205 cells
# [7] = system: EKVX; test: Growth inhibition of human EKVX cells
# [8] = system: A549; test: Growth inhibition of human A549 cells assessed tumor cell growth at 10^-5 M; design: scale not given: the % may be the effect or the level left; how it was run: as §1
# [9] = system: NCI-H23; test: Growth inhibition of human NCI-H23 cells
# [10] = system: Malme-3M; test: Growth inhibition of human MALME-3M cells
# [11] = system: SW-620; test: Growth inhibition of human SW620 cells assessed tumor cell growth at 10^-5 M; design: scale not given: the % may be the effect or the level left; how it was run: as §2
# [12] = Growth inhibition of human Hs 578T cells
# [13] = system: M14; test: Growth inhibition of human M14 cells assessed tumor cell growth at 10^-5 M; design: scale not given: the % may be the effect or the level left; how it was run: as §1
# [14] = system: DU-145; test: Growth inhibition of human DU145 cells assessed tumor cell growth at 10^-5 M; design: scale not given: the % may be the effect or the level left; how it was run: as §1
# [15] = Growth inhibition of human […] cells assessed tumor cell growth at 10^-5 M; design: scale not given: the % may be the effect or the level left; how it was run: as §1
# [16] = system: 786-0; test: Growth inhibition of human 786-0 cells assessed tumor cell growth at 10^-5 M; design: scale not given: the % may be the effect or the level left; how it was run: as §1
# [17] = system: U-251; test: Growth inhibition of human U251 cells assessed tumor cell growth at 10^-5 M; design: scale not given: the % may be the effect or the level left; how it was run: as §2
# [18] = system: LOX IMVI; test: Growth inhibition of human LOXIMVI cells assessed tumor cell growth at 10^-5 M; design: scale not given: the % may be the effect or the level left; how it was run: as §1
# [19] = system: NCI-H522; test: Growth inhibition of human NCI-H522 cells assessed tumor cell growth at 10^-5 M; design: scale not given: the % may be the effect or the level left; how it was run: as §1
# [20] = system: SNB-75; test: Growth inhibition of human SNB75 cells assessed tumor cell growth at 10^-5 M; design: scale not given: the % may be the effect or the level left; how it was run: as §2
# [21] = system: NCI-H460; test: Growth inhibition of human NCI-H460 cells
# [22] = system: MDA-MB-231; test: Growth inhibition of human MDA-MB-231 cells
# [23] = system: HCC 2998; test: Growth inhibition of human HCC2998 cells assessed tumor cell growth at 10^-5 M; design: scale not given: the % may be the effect or the level left; how it was run: as §1
# [24] = system: MDA-MB-435; test: Growth inhibition of human MDA-MB-435 cells assessed tumor cell growth at 10^-5 M; design: scale not given: the % may be the effect or the level left; how it was run: as §1
# [25] = system: RXF 393; test: Growth inhibition of human RXF393 cells assessed tumor cell growth at 10^-5 M; design: scale not given: the % may be the effect or the level left; how it was run: as §1
# [26] = system: NCI-H460; test: Growth inhibition of human NCI-H460 cells assessed tumor cell growth at 10^-5 M; design: scale not given: the % may be the effect or the level left; how it was run: as §1
# [27] = system: IGROV-1; test: Growth inhibition of human IGROV1 cells assessed tumor cell growth at 10^-5 M; design: scale not given: the % may be the effect or the level left; how it was run: as §1
# [28] = system: NCI-H322M; test: Growth inhibition of human NCI-H322M cells assessed tumor cell growth at 10^-5 M; design: scale not given: the % may be the effect or the level left; how it was run: as §1
# [29] = system: ACHN; test: Growth inhibition of human ACHN cells
# [30] = system: OVCAR-8; test: Growth inhibition of human OVCAR8 cells
# [31] = system: CCRF-CEM; test: Growth inhibition of human CCRF-CEM cells
# [32] = system: HOP-62; test: Growth inhibition of human HOP62 cells assessed tumor cell growth at 10^-5 M; design: scale not given: the % may be the effect or the level left; how it was run: as §1
# [33] = system: A498; test: Growth inhibition of human A498 cells
# [34] = system: PC-3; test: Growth inhibition of human PC3 cells
# [35] = system: OVCAR-3; test: Growth inhibition of human OVCAR3 cells assessed tumor cell growth at 10^-5 M; design: scale not given: the % may be the effect or the level left; how it was run: as §1
# [36] = system: LOX IMVI; test: Growth inhibition of human LOXIMVI cells
# [37] = system: ACHN; test: Growth inhibition of human ACHN cells assessed tumor cell growth at 10^-5 M; design: scale not given: the % may be the effect or the level left; how it was run: as §1
# [38] = system: UACC-257; test: Growth inhibition of human UACC257 cells
# [39] = system: SNB-19; test: Growth inhibition of human SNB19 cells
# [40] = system: NCI-H522; test: Growth inhibition of human NCI-H522 cells
# [41] = system: SF-539; test: Growth inhibition of human SF539 cells
# [42] = system: IGROV-1; test: Growth inhibition of human IGROV1 cells
# How it was run: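 Follow-up panel testing at five concentrations (10^-4, 10^-5, 10^-6, 10^-7 and 10^-8 M) across the 60 human tumor cell lines. GI50 was obtained for each line from the concentration-response data, with the panel average GI50 also reported.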
# [43] = system: MCF7; test: Growth inhibition of human MCF7 cells assessed tumor cell growth at 10^-5 M; design: scale not given: the % may be the effect or the level left; how it was run: as §1
# [44] = system: SK-MEL-5; test: Growth inhibition of human SK-MEL-5 cells assessed tumor cell growth at 10^-5 M; design: scale not given: the % may be the effect or the level left; how it was run: as §1
# [45] = system: MOLT-4; test: Growth inhibition of human MOLT4 cells
# [46] = system: M14; test: Growth inhibition of human M14 cells
# [47] = system: HCT-116; test: Growth inhibition of human HCT116 cells assessed tumor cell growth at 10^-5 M; design: scale not given: the % may be the effect or the level left; how it was run: as §1
# [48] = system: U-251; test: Growth inhibition of human U251 cells
# [49] = system: T47D; test: Growth inhibition of human T47D cells
# [50] = system: A498; test: Growth inhibition of human A498 cells assessed tumor cell growth at 10^-5 M; design: scale not given: the % may be the effect or the level left; how it was run: as §1
# [51] = Growth inhibition of human RPMI8266 cells
# [52] = system: SN12C; test: Growth inhibition of human SN12C cells assessed tumor cell growth at 10^-5 M; design: scale not given: the % may be the effect or the level left; how it was run: as §1
# [53] = read-out: LC50 (the source's name)
smiles,measurement,setting,value
O=C1/C(=C\c2ccccn2)c2ccccc2N1c1c(Cl)cccc1Cl,GI50,[1],2.4 µM
same,CC50,[1]; [53],23.4 µM
same,GI50,[2],3.6 µM
same,CC50,[2]; [53],40.7 µM
same,Activity,[3],48.8%
same,GI50,[4],0.01 µM
same,CC50,[4]; [53],9.1 µM
same,Activity,[5],16.75%
same,GI50,[6],2.3 µM
same,LC50,[6],> 100 µM
same,GI50,[7],2 µM
same,CC50,[7]; [53],> 100 µM
same,Activity,[8],50.33%
same,GI50,[9],3.5 µM
same,LC50 (concentration killing 50% of cells),[9],> 100 µM
same,GI50,[10],1.9 µM
same,CC50,[10]; [53],16.9 µM
same,Activity,[11],-56.9%
same,GI50,[12],5.6 µM
same,CC50,[12]; [53],> 100 µM
same,Activity,[13],-43.6%
same,Activity,[14],-0.09%
same,Activity,[15],-12.52%
same,Activity,[16],-81.44%
same,Activity,[17],-2.48%
same,Activity,[18],-89.2%
same,Activity,[19],36.79%
same,Activity,[20],-17.92%
same,GI50,[21],1.8 µM
same,CC50,[21]; [53],7 µM
same,GI50,[22],2 µM
same,CC50,[22]; [53],29.5 µM
same,Activity,[23],-82.08%
same,Activity,[24],-5.05%
same,Activity,[25],-35.21%
same,Activity,[26],-29.25%
same,Activity,[27],8.25%
same,Activity,[28],61.39%
same,GI50,[29],1.8 µM
same,CC50,[29]; [53],7.2 µM
same,GI50,[30],2.1 µM
same,CC50,[30]; [53],> 100 µM
same,GI50,[31],3.2 µM
same,CC50,[31]; [53],> 100 µM
same,Activity,[32],5.17%
same,GI50,[33],2.9 µM
same,CC50,[33]; [53],72.4 µM
same,GI50,[34],2.2 µM
same,CC50,[34]; [53],93.3 µM
same,Activity,[35],27.36%
same,GI50,[36],1.7 µM
same,CC50,[36]; [53],6.4 µM
same,Activity,[37],19.58%
same,GI50,[38],1.7 µM
same,CC50,[38]; [53],18.2 µM
same,GI50,[39],2.2 µM
same,CC50,[39]; [53],32.3 µM
same,GI50,[40],1.6 µM
same,LC50 (concentration killing 50% of cells),[40],7.5 µM
same,GI50,[41],2.4 µM
same,CC50,[41]; [53],> 100 µM
same,GI50,[42],1.7 µM
same,Activity,[43],-10.81%
same,Activity,[44],23.68%
same,GI50,[45],4.4 µM
same,LC50,[45],> 100 µM
same,GI50,[46],1.7 µM
same,CC50,[46]; [53],7.7 µM
same,Activity,[47],-94.37%
same,GI50,[48],1.8 µM
same,CC50,[48]; [53],7.4 µM
same,GI50,[49],2.3 µM
same,CC50,[49]; [53],> 100 µM
same,Activity,[50],21.33%
same,GI50,[51],2.2 µM
same,CC50,[51]; [53],> 100 µM
same,Activity,[52],18.08%
